In paper PMC3319156 (Journal of Medicinal Chemistry, 2011):

Experiments:
[1] = test system: cultured melanoma, breast, prostate, and pancreatic tumor cell lines; settings: cited from earlier work
[2] = molecular target: Tyr705 of Stat3 (Homo sapiens, UniProt P40763); assay: Inhibition of constitutive Stat3 Tyr705 phosphorylation in MDA-MB-468 cells; type: cell-based; settings: for concentration at which pStat3 was completely inhibited / concentration with noticeable inhibition of pStat3: MDA-MB-468, 2 h treatment, western blot; for time at which pStat3 formation was completely inhibited / time for which complete inhibition of pStat3 was sustained: MDA-MB-468, single dose of 5 µM; for effect on pStat3 band at 25 µM: MDA-MB-468, 25 µM
Chain of Tyr705 of Stat3 (P40763 whole entry): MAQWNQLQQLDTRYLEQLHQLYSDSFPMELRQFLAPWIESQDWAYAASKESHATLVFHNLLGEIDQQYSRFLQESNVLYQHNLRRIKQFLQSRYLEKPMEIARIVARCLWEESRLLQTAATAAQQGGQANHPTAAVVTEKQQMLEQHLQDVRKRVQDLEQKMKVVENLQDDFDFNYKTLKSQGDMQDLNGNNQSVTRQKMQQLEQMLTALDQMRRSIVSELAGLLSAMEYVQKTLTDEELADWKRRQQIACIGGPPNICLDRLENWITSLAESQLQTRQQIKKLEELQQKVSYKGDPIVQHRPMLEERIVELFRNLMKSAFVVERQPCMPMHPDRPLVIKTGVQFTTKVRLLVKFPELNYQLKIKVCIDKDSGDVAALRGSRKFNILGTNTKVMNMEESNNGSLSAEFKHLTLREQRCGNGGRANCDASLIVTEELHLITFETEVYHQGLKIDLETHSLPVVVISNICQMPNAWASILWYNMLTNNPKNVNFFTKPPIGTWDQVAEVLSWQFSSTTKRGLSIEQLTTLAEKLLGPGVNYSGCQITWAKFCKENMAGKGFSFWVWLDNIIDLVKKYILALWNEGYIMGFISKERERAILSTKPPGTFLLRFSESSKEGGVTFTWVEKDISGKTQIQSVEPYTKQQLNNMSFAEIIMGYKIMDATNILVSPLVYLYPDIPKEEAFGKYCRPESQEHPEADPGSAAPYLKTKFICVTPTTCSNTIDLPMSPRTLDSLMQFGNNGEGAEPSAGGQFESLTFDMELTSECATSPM
Summary of the method: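 MDA-MB-468 cells (4 × 10^5/well) were grown overnight in DMEM with 10% FCS. Prodrug was given from a 10 mM DMSO stock prepared fresh, for 2 h, or over a time course. After ice-cold PBS washes, cells were lysed (Hepes pH 7.4, Triton X-100, NaF, vanadate, protease inhibitors). 12 µg protein went on 8% SDS-PAGE/PVDF with 5% BSA block. Blots were probed for pStat3 Y705 by ECL, stripped at 50°C, and reprobed for total Stat3.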

[3] = test system: H528; assay: Growth inhibition of H528 NSCLC cells; type: cell-based; settings: H528, 5–10 µM, data not shown
[4] = test system: Ser473 of Akt; assay: Akt Ser473 phosphorylation in MDA-MB-468 cells; type: cell-based; settings: MDA-MB-468, 5 µM, 1.5 h then EGF 30 min
[5] = molecular target: T1, Tyr701 of Stat1 (Homo sapiens, UniProt P42224); assay: IFNγ-stimulated Stat1 Tyr701 phosphorylation in MDA-MB-468 cells; type: cell-based; settings: MDA-MB-468, 1.5 h then 30 min IFNγ
T1 sequence (P42224 1-750): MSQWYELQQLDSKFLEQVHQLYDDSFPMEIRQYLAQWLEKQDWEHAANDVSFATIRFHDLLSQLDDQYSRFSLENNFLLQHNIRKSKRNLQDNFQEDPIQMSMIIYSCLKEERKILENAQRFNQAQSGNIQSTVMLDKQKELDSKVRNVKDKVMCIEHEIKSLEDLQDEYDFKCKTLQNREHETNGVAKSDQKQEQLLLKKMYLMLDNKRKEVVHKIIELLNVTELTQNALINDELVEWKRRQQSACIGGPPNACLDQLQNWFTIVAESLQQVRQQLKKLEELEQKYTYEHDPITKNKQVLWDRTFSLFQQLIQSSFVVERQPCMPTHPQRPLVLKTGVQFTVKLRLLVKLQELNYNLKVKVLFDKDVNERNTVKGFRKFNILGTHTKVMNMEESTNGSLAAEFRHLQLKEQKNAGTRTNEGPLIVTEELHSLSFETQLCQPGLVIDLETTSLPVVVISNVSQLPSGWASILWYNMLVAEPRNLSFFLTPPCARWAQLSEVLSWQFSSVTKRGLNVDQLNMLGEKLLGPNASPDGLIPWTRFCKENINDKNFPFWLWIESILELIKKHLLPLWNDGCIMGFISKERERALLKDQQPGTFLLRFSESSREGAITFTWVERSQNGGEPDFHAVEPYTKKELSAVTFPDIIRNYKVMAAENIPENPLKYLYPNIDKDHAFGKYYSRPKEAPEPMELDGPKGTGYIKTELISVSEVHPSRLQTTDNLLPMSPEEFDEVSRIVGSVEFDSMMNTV
Summary of the method: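 MDA-MB-468 cells were prepared as for the Stat3 assay (plated overnight in DMEM/10% FCS) and exposed to increasing test compound concentrations for 1.5 h. Interferon γ was then added at 25 ng/mL for 30 min. Lysates were run on PAGE, blotted to PVDF, and probed for pTyr701 Stat1 and total Stat1 with chemiluminescent detection.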

[6] = test system: Tyr694 of Stat5; assay: Stat5 Tyr694 phosphorylation in MDA-MB-468 cells; type: cell-based; settings: MDA-MB-468, 5 µM, 1.5 h then EGF 30 min
[7] = molecular target: T2, Stat3 (Homo sapiens, UniProt P40763); assay: Inhibition of constitutive Stat3 phosphorylation in BT20 breast tumor cells; type: cell-based; settings: screen
T2 sequence (P40763 whole entry): as the sequence (P40763 whole entry) above

[8] = test system: MDA-MB-468 cells; assay: Cytotoxicity to MDA-MB-468 cells, MTT assay; type: cell-based; settings: MDA-MB-468, treated daily for three days
Summary of the method: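 MDA-MB-468 cells in DMEM with 10% FBS were plated at 1500 cells/well in triplicate, and the medium was changed the next day. Prodrug was dissolved fresh in ethanol to a 10 mM stock, diluted, and added. Further doses went into the same medium at 24 and 48 h, with final ethanol below 1%. Viability was read by MTT.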

[9] = test system: Tyr861 of the focal adhesion kinase (FAK); assay: Constitutive FAK Tyr861 phosphorylation in MDA-MB-468 cells; type: cell-based; settings: MDA-MB-468, 2 h treatment
Summary of the method: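 Constitutive signal, no stimulus: MDA-MB-468 cells were plated overnight in DMEM/10% FCS and given test compound from a 10 mM DMSO stock for 2 h. Cells were lysed in Hepes pH 7.4 detergent buffer with phosphatase and protease inhibitors. Protein was separated by SDS-PAGE, blotted to PVDF, blocked with 5% BSA, and probed for pTyr861 FAK and total FAK.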

[10] = molecular target: T2, Stat3; assay: EGF-stimulated Stat3 phosphorylation in MDA-MB-468 cells; type: cell-based; settings: MDA-MB-468, 5 µM, 1.5 h then EGF 30 min
[11] = test system: Tyr861 of FAK; settings: tumor cells; cited from earlier work

In the case of `Cc1cc(Nc2nc(N[C@@H](C)c3ncc(F)cn3)ncc2Cl)n[nH]1` [AZD1480], the “cytotoxicity at concentrations that completely eliminated Tyr705 phosphorylation” value [1] is given as “not cytotoxic”.
In the case of `CC(C)(C)c1nc2c3cc[nH]c(=O)c3c3cc(F)ccc3c2[nH]1` [P6], the “cytotoxicity at concentrations that completely eliminated Tyr705 phosphorylation” value [1] is listed as “not cytotoxic”.
For `C/C(=C\C(=O)N[C@H]1CCc2cccc3c2N(C1=O)[C@H](C(=O)N[C@@H](CCC(N)=O)C(=O)NCc1ccccc1)C3)c1ccc(C(F)(F)P(=O)(OCOC(=O)C(C)(C)C)OCOC(=O)C(C)(C)C)cc1` [compound 32], the “effect on level of pStat3” value ([2]; MDA-MB-468, 2 h, increasing concentrations) was “reduced the level of pStat3 in a dose-dependent manner”.
For `C[C@H](CCC(N)=O)NC(=O)[C@@H]1Cc2cccc3c2N1C(=O)[C@@H](NC(=O)/C=C/c1ccc(C(F)(F)P(=O)(OCOC(=O)C(C)(C)C)OCOC(=O)C(C)(C)C)cc1)CC3` [compound 33], the “concentration at which pStat3 was completely inhibited” value [2] was 0.5 µM and the “concentration with noticeable inhibition of pStat3” value [2] was 0.1 µM.
With `CCCC[C@H](NC(=O)/C=C(\C)c1ccc(C(F)(F)P(=O)(OCOC(=O)C(C)(C)C)OCOC(=O)C(C)(C)C)cc1)C(=O)N1C[C@H]2C[C@H]2[C@H]1C(=O)N[C@@H](CCC(N)=O)C(C)OCc1ccccc1` (stereo partly drawn) [compound 35] the inhibition [3] was less than 20%, the “Akt Ser473 phosphorylation” value [4] was “do not inhibit Akt phosphorylation” and the “concentration of complete inhibition of Stat1 phosphorylation” value [5] was 5 µM. For the same compound, the Stat5 phosphorylation [6] was “not inhibited”, the “ability to inhibit constitutive phosphorylation of Stat3” value [7] was “considerable potency” and the “survival curves with daily dosing compared with single dose” value [8] was “little change in the survival curves”. For the same compound, the “FAK Tyr861 phosphorylation” value [9] was “no reduction of Tyr861 phosphorylation”, the “concentration at which pStat3 was completely inhibited” value [2] was 0.5 µM and the “time at which pStat3 formation was completely inhibited” value [2] was 30 min. The “time for which complete inhibition of pStat3 was sustained” value [2] was 4 h and the “increase in Stat3 phosphorylation induced by EGF” value [10] was “completely inhibited”.
For `CCCC[C@H](NC(=O)/C=C(\C)c1ccc(C(F)(F)P(=O)(OCOC(=O)C(C)(C)C)OCOC(=O)C(C)(C)C)cc1)C(=O)N1C[C@@H]2C[C@@H]2[C@@H]1C(=O)N[C@@H](CCC(N)=O)C(C)OCc1ccccc1` (stereo partly drawn) [compound 36], the “effect on pStat3 band at 25 µM” value [2] was “only partially reduced”, the “concentration with noticeable inhibition of pStat3” value [2] was no less than 25 µM and the “fold less potent at inhibiting Stat3 phosphorylation” value ([2]; relative to 35) was 20–25 fold.
With `CCCC[C@H](NC(=O)/C=C(\C)c1ccc(C(F)(F)P(=O)(OCOC(=O)C(C)(C)C)OCOC(=O)C(C)(C)C)cc1)C(=O)N1C[C@H]2C[C@H]2[C@H]1C(=O)N[C@H](C)CCC(N)=O` [compound 37] the “Akt Ser473 phosphorylation” value [4] was “do not inhibit Akt phosphorylation”, the “concentration of complete inhibition of Stat1 phosphorylation” value [5] was 5 µM and the Stat5 phosphorylation [6] was “not inhibited”. The “ability to inhibit constitutive phosphorylation of Stat3” value [7] was “considerable potency”, the “FAK Tyr861 phosphorylation” value [9] was “no reduction of Tyr861 phosphorylation” and the “concentration at which pStat3 was completely inhibited” value [2] was 0.5 µM. For the same compound, the “time at which pStat3 formation was completely inhibited” value [2] was 30 min, the “time for which complete inhibition of pStat3 was sustained” value [2] was 4 h and the “increase in Stat3 phosphorylation induced by EGF” value [10] was “completely inhibited”.
With `CCCC[C@H](NC(=O)/C=C(\C)c1ccc(C(F)(F)P(=O)(OCOC(=O)C(C)(C)C)OCOC(=O)C(C)(C)C)cc1)C(=O)N1C[C@@H]2C[C@@H]2[C@@H]1C(=O)N[C@H](C)CCC(N)=O` [compound 38] the “effect on pStat3 band at 25 µM” value [2] was “only partially reduced”.
In the case of `CCCC[C@H](NC(=O)/C=C(\C)c1ccc(C(F)(F)P(=O)(OCOC(=O)C(C)(C)C)OCOC(=O)C(C)(C)C)cc1)C(=O)N1CC2CC2C1C(=O)NCCNC(N)=O` (stereo partly drawn) [compound 39], the “concentration at which pStat3 was completely inhibited” value [2] is reported as 5 µM and the “inhibition of the phosphorylation of Stat3 up to 1 µM” value ([2]; MDA-MB-468, up to 1 µM, 2 h) is reported as “little inhibition”.
In the case of `CCOP(=O)(OCC)C(F)(F)c1ccc(/C(C)=C/C(=O)N[C@H]2CCc3cccc4c3N(C2=O)[C@H](C(=O)N[C@H](C)CCC(N)=O)C4)cc1` [compound 40], the “effect on pStat3 band at 25 µM” value [2] is reported as “no effect on Stat3 phosphorylation”.
In the case of `Cc1nc(Nc2ncc(C(=O)Nc3c(C)cccc3Cl)s2)cc(N2CCN(CCO)CC2)n1` [dasatinib], the “levels of Tyr861 phosphorylation on treatment” value [11] is listed as “decrease”.
